# Data from the M2OR odorant receptor database.
# Residue numbers refer to the chain shown, from its start.
# Assays:
# Conditions in all cases: stereoisomer not certain
# [1] = test system: T1, O1440
# T1 sequence (whole entry): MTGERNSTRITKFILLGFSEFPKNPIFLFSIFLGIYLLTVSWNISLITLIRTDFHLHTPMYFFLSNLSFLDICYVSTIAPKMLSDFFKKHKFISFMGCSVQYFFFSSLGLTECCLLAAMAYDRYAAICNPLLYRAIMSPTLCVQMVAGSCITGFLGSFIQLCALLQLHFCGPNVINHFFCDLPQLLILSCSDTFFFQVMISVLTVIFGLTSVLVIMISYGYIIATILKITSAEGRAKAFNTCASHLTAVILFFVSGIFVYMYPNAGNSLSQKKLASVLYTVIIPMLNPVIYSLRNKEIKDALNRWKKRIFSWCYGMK
# Procedure, shortened: (§1)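 Each receptor–molecule pair is labelled responsive or non-responsive (inactive) according to whether the original authors judged the measured signal statistically different from baseline. The data were taken from the main text and supplementary material of published papers and checked for typos and inconsistencies. Assay methods differed by source, with transient luciferase assays in mammalian cell lines being common.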
# [2] = test system: T2, O14A2 I133V
# T2 sequence (whole entry): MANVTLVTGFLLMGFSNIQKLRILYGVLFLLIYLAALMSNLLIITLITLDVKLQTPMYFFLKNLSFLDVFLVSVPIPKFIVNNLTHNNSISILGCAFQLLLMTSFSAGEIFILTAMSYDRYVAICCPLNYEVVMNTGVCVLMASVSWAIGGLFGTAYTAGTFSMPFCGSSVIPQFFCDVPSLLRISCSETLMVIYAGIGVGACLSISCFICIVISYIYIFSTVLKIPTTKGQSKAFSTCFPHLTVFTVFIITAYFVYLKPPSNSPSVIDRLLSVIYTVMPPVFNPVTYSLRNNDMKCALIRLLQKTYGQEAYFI
# Procedure, shortened: as §1
# [3] = test system: T3, O14CZ
# T3 sequence (whole entry): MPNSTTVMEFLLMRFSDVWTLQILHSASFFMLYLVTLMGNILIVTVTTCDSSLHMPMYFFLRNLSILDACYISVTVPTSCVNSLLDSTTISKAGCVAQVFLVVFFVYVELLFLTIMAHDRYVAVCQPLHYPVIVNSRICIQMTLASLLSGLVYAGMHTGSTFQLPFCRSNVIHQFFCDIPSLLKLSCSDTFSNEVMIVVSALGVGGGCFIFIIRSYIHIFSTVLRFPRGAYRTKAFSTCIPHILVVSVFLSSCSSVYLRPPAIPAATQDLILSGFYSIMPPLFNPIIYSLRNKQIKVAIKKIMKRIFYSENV
# Procedure, shortened: as §1
# [4] = test system: T4, O14I1 V36A D50N Y216C
# T4 sequence (whole entry): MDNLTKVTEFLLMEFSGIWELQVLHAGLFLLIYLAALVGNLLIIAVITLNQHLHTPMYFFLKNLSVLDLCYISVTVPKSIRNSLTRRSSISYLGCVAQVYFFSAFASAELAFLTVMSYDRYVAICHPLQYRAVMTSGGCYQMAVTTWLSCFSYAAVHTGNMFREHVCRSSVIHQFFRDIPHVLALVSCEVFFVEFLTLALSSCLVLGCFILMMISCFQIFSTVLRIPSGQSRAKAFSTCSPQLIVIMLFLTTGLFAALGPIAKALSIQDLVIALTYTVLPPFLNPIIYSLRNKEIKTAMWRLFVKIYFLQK
# Procedure, shortened: as §1
# [5] = test system: T5, O14J1 N3Y
# T5 sequence (whole entry): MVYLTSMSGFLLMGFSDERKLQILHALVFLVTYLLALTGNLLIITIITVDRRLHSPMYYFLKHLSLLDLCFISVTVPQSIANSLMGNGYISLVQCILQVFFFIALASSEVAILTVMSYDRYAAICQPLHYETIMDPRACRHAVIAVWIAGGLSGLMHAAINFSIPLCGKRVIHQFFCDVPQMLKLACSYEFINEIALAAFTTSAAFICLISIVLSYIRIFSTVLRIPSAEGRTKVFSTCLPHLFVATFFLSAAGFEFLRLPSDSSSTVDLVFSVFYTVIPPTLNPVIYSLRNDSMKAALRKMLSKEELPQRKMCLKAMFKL
# Procedure, shortened: as §1
# [6] = test system: T6, O14K1 D119Y
# T6 sequence (whole entry): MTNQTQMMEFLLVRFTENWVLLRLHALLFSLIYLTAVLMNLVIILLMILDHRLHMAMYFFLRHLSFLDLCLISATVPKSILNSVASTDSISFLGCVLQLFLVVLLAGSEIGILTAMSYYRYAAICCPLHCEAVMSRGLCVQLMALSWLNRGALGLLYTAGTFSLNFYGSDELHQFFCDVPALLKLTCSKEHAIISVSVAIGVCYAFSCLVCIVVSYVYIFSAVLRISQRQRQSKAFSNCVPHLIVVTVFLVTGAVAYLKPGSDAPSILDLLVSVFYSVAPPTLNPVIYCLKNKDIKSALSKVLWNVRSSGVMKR
# Procedure, shortened: as §1
# [7] = test system: T7, O2A25
# T7 sequence (whole entry): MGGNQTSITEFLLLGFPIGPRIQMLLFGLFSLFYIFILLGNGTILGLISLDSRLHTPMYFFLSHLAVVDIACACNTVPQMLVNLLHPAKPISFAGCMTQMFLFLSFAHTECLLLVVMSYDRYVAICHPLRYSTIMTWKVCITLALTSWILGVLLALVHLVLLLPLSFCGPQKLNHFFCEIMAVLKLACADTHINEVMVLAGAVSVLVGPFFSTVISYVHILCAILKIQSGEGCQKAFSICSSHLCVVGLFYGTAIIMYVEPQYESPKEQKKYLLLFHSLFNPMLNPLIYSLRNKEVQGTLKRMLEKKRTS
# Procedure, shortened: as §1
# [8] = test system: T8, O2AE1
# T8 sequence (whole entry): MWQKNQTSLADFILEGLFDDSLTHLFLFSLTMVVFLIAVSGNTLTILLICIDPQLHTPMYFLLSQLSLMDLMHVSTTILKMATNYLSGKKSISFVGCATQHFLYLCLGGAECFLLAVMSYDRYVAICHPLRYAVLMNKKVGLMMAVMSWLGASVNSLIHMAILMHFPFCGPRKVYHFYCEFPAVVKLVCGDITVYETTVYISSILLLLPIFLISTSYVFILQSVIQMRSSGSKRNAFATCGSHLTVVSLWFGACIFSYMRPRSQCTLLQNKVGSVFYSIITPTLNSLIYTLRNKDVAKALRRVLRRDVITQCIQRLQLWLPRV
# Procedure, shortened: as §1
# [9] = test system: T9, O2AK2 S99N
# T9 sequence (whole entry): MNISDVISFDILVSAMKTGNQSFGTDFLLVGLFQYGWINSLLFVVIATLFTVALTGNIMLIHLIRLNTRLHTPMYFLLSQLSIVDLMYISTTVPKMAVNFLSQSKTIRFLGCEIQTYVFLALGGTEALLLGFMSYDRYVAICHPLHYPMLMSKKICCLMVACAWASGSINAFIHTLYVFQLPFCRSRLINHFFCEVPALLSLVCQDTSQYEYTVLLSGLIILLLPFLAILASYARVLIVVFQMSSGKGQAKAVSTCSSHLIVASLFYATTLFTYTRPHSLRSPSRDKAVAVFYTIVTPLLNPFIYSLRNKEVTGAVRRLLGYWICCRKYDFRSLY
# Procedure, shortened: as §1
# [10] = test system: T10, O2T11
# T10 sequence (whole entry): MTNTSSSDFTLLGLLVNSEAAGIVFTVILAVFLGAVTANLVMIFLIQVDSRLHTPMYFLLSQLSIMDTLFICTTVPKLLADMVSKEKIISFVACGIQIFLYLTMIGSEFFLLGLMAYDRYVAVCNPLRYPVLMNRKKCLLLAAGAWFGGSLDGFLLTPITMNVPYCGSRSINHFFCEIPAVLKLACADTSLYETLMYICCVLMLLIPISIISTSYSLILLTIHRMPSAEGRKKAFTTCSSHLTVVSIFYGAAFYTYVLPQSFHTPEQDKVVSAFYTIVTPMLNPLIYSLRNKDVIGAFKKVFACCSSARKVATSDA
# Procedure, shortened: as §1
# [11] = test system: T11, O2T27 L36V V134D
# T11 sequence (whole entry): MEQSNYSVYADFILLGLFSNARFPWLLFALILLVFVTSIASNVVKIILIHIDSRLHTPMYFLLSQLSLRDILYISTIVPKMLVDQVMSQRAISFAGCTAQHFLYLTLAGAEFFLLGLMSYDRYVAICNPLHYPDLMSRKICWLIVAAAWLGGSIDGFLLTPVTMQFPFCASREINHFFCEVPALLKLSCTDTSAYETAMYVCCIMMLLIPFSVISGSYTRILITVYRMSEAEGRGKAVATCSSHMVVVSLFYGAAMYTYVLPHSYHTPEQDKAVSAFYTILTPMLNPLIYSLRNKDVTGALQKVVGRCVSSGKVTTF
# Procedure, shortened: as §1
# [12] = test system: T12, O2T29 Q24R
# T12 sequence (whole entry): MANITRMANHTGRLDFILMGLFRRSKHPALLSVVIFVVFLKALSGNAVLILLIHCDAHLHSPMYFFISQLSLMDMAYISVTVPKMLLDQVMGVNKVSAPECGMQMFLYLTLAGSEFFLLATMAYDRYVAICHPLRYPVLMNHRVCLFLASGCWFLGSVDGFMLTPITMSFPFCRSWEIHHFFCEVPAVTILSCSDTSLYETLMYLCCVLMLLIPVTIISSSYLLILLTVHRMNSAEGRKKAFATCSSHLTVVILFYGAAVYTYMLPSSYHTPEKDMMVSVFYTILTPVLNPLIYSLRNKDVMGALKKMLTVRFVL
# Procedure, shortened: as §1
# [13] = test system: T13, O2T33 A169V
# T13 sequence (whole entry): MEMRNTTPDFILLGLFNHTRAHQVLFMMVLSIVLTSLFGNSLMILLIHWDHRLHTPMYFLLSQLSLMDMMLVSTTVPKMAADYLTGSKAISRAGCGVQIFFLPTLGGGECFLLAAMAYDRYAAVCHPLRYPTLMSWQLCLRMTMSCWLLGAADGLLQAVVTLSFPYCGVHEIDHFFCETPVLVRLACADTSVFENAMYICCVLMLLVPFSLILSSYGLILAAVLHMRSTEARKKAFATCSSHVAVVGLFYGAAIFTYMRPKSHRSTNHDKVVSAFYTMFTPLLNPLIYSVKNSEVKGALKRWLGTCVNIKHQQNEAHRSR
# Procedure, shortened: as §1
# [14] = test system: T14, O2T33 G297E I309L
# T14 sequence (whole entry): T13 sequence (whole entry) with V169A, G297E, I309L
# Procedure, shortened: as §1
# [15] = test system: T15, O2T34 Q6P R267P
# T15 sequence (whole entry): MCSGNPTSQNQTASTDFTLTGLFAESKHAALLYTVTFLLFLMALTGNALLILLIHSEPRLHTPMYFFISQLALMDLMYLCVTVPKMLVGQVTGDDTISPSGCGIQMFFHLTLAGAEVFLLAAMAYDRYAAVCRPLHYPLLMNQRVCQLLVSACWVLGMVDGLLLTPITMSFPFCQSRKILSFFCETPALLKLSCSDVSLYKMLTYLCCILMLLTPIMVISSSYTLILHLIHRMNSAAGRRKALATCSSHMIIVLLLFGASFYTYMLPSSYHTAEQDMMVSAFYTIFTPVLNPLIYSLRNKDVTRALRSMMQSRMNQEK
# Procedure, shortened: as §1
# [16] = test system: T16, O2T34 R267P
# T16 sequence (whole entry): T15 sequence (whole entry) with P6Q
# Procedure, shortened: as §1
# [17] = test system: T17, O4A47
# T17 sequence (whole entry): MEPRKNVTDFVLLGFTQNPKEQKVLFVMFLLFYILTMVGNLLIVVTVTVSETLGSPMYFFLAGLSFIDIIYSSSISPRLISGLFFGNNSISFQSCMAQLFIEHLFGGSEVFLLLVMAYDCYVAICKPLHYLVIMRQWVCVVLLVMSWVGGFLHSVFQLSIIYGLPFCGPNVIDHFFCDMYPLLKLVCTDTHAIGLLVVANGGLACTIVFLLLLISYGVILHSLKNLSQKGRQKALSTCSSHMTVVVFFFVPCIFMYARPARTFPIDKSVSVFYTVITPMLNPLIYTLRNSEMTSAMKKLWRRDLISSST
# Procedure, shortened: as §1
# [18] = test system: O4C46 S240F C252Y K288R
# Procedure, shortened: as §1
# 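Also: active if original authors judged signal statistically different from baseline.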
smiles,measurement,setting,value
O=C1CCCCCC=CCCCCCCCCO1,odorant receptor agonist call,[1],active
O=C1CCCCCCCCCC1,odorant receptor agonist call,[1],inactive
CCCCCCC=CCCC=O,odorant receptor agonist call,[2],inactive
same,odorant receptor agonist call,[3],inactive
same,odorant receptor agonist call,[4],inactive
same,odorant receptor agonist call,[5],inactive
same,odorant receptor agonist call,[6],inactive
same,odorant receptor agonist call,[7],inactive
same,odorant receptor agonist call,[8],inactive
same,odorant receptor agonist call,[9],inactive
same,odorant receptor agonist call,[10],inactive
same,odorant receptor agonist call,[11],inactive
same,odorant receptor agonist call,[12],inactive
same,odorant receptor agonist call,[13],inactive
same,odorant receptor agonist call,[14],inactive
same,odorant receptor agonist call,[15],inactive
same,odorant receptor agonist call,[16],inactive
same,odorant receptor agonist call,[17],inactive
same,odorant receptor agonist call,[18],inactive
CC1CCCCCCCCCCCCC(=O)C1 (stereo unspecified),odorant receptor agonist call,[1],active
CCC(=O)OCC(C)(C)OC(C)C1CCCC(C)(C)C1 (stereo unspecified),odorant receptor agonist call,[1],inactive
